Reference: ChEMBL document CHEMBL1125896, “2-(oxadiazolyl)- and 2-(thiazolyl)imidazo[1,2-a]pyrimidines as agonists and inverse agonists at benzodiazepine receptors” (J Med Chem, 1991)

Experiments:
Rattus norvegicus [1] = assay: Minimum effective dose on oral administration; type: functional; details: read-out: MED
Summary of the method: (§1)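 Food-motivated conflict test in trained Lister rats: five alternating 4-min FI30 unpunished and five 3-min FR5 punished components. Dosing po 30 min before testing, first at 50 mg/kg in four rats, then at decreasing doses (20, 10, 5, 2, 1 mg/kg) if active. MED is the dose giving a significant rise in punished responding (Mann-Whitney U).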

[2] = molecular target: GABA-A receptor; anion channel; assay: Binding affinity towards benzodiazepine receptor by the displacement of [3H]flunitrazepam from rat brain preparations.
Mus musculus [3] = organism: Mus musculus; assay: Sedative/muscle relaxant effects in male CD-1 mice was assessed with a Ugo Basile rotating drum and the dose causing 50% decrease in time (ED50) was evaluated; type: functional
Summary of the method: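 Rotating drum of 3 cm diameter at 16 rev/min; time on drum recorded 1 h after dosing. Mean for groups of 10 mice expressed as percentage of control group mean.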

Mus musculus [4] = organism: Mus musculus; assay: Dose of leptazol-inducing tonic seizures in CD-1 mice was determined and represented as ED50; type: functional
Rattus norvegicus [5] = assay: Compound was tested for conflict antagonism of chlordiazepoxide (CDZP) at 10 mg/kg orally.; type: functional; details: po, read-out: MED
Summary of the method: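 Food-motivated conflict test in trained Lister rats: test compound given po with 10 mg/kg po chlordiazepoxide. Effect compared with chlordiazepoxide alone in the same rats in separate assays. Schedule of five alternating 4-min FI30 unpunished and five 3-min FR5 punished components.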

Rattus norvegicus [6] = assay: Compound was tested for the minimum effective dose (MED) on oral administration; value ranges from 2-5 mg/Kg; type: functional; details: read-out: MED; summary of the method: as §1
Mus musculus [7] = assay: Intraperitoneal dose of leptazol-inducing tonic seizures in CD-1 mice was determined and represented as ED50; type: functional; details: ip
Rattus norvegicus [8] = assay: Compound was tested for the minimum effective dose (MED) on oral administration; value ranges from 10-50 mg/Kg; type: functional; details: read-out: MED; summary of the method: as §1
Mus musculus [9] = organism: Mus musculus; assay: The dose of leptazol-inducing tonic seizures in CD-1 mice was determined and represented as ED50.; type: functional
Rattus norvegicus [10] = assay: Compound was tested for the minimum effective dose (MED) on oral administration; value ranges from 1-2 mg/Kg; type: functional; details: read-out: MED; summary of the method: as §1
Mus musculus [11] = organism: Mus musculus; assay: Sedative/muscle relaxant effects in male CD-1 mice was assessed with a Ugo Basile rotating drum and the dose causing 50% decrease in time (ED50) was calculated.; type: functional
Summary of the method: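 Male CD-1 mice, groups of 10, were placed on a rotating drum (3 cm diameter, 16 rev/min) 1 h after dosing and their time on the drum was recorded. The group mean was expressed as a percentage of the control group mean. The dose giving a 50% decrease came from best-fit lines through at least three dose-effect points, with 95% confidence limits by Litchfield and Wilcoxon.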

Structure (SMILES)	minimal effective dose (Rattus norvegicus [1]) [mg/kg]	IC50 [2] [µM]	other results
CCc1c(OC)nc2nc(-c3cc(C)[nH]n3)cn2c1C	> 50	5	–
CCc1c(OC)nc2nc(-c3nnc(C)o3)cn2c1C	2	–	ED50 (Mus musculus [3]): > 200 mg/kg; ED50 (Mus musculus [4]): 20 mg/kg
COc1nc2nc(-c3nc(C)cs3)cn2c2c1CCCC2	> 50	0.022	minimal effective dose (Rattus norvegicus [5]): > 50 mg/kg
CCc1c(OC)nc2nc(-c3nnco3)cn2c1C	> 50	10	–
CCc1c(OC)nc2nc(-c3n[nH]c(C)n3)cn2c1C	> 50	> 10	–
CCc1csc(-c2cn3c(C)c(CC)c(OC)nc3n2)n1	50	0.22	minimal effective dose (Rattus norvegicus [5]): 50 mg/kg
CCOC(=O)c1csc(-c2cn3c(C)c(CC)c(OC)nc3n2)n1	> 50	2.8	–
CCc1c(SC)nc2nc(-c3nc(C)cs3)cn2c1C	> 50	0.08	minimal effective dose (Rattus norvegicus [5]): 50 mg/kg
CCc1c(OC)nc2nc(-c3nnc(C)s3)cn2c1C	–	> 10	minimal effective dose (Rattus norvegicus [6]): 2 mg/kg
CCCc1c(OC)nc2nc(-c3nc(C)cs3)cn2c1C	> 50	0.1	minimal effective dose (Rattus norvegicus [5]): 50 mg/kg
CCCc1nnc(-c2cn3c(C)c(CC)c(OC)nc3n2)o1	50	> 10	–
C=CCc1c(OC)nc2nc(-c3noc(C)n3)cn2c1C	10	0.56	–
C/C=C/c1c(OC)nc2nc(-c3nnc(C)o3)cn2c1C	> 50	> 10	–
CCc1c(OC)nc2nc(-c3nc(C)cs3)cn2c1C	> 50	0.112	minimal effective dose (Rattus norvegicus [5]): 10 mg/kg; ED50 (Mus musculus [7]): 1.7 mg/kg
CCc1c(SC)nc2nc(-c3nnc(C)o3)cn2c1C	5	0.32	–
CCc1c(OC)nc2nc(-c3nc(C)c(C)s3)cn2c1C	> 50	2.5	minimal effective dose (Rattus norvegicus [5]): > 50 mg/kg
CCc1c(SC)nc2nc(-c3noc(C)n3)cn2c1C	2	0.16	–
CCc1nnc(-c2cn3c(C)c(CC)c(OC)nc3n2)o1	50	> 10	–

Structure (SMILES)	minimal effective dose (Rattus norvegicus [1]) [mg/kg]	IC50 [2] [µM]	other results
CCc1c(OC)nc2nc(-c3nccs3)cn2c1C	–	0.2	minimal effective dose (Rattus norvegicus [5]): 10 mg/kg
CCc1c(OC)nc2nc(-c3noc(C)n3)c(Cl)n2c1C	10	10	–
CCc1c(OC)nc2nc(-c3cnco3)cn2c1C	> 50	2.5	–
CCc1c(OC)nc2nc(-c3cc(C)no3)cn2c1C	50	4.5	–
CCc1c(OC)nc2nc(-c3nnc(C(F)(F)F)o3)cn2c1C	–	> 10	minimal effective dose (Rattus norvegicus [8]): 10 mg/kg
COc1nc2nc(-c3nnc(C)o3)cn2c2c1CCCC2	> 50	3.2	–
C=CCc1c(OC)nc2nc(-c3nc(C)cs3)cn2c1C	> 50	0.1	minimal effective dose (Rattus norvegicus [5]): > 50 mg/kg
C=CCc1c(OC)nc2nc(-c3nnc(C)o3)cn2c1C	10	2.5	–
CCc1c(OC)nc2nc(-c3noc(C(F)(F)F)n3)cn2c1C	–	–	ED50 (Mus musculus [3]): > 200 mg/kg; ED50 (Mus musculus [9]): 70 mg/kg; minimal effective dose (Rattus norvegicus [10]): 1 mg/kg
CCc1c(OC)nc2nc(-c3nnc(-c4ccccc4)o3)cn2c1C	> 50	> 10	–
CCCc1c(OC)nc2nc(-c3nnc(C)o3)cn2c1C	10	7.9	–
CCc1c(OC)nc2nc(-c3nc(C)no3)cn2c1C	5	0.63	ED50 (Mus musculus [3]): > 100 mg/kg; ED50 (Mus musculus [4]): 14 mg/kg
CCc1c(OC)nc2nc(-c3nc(C(F)(F)F)cs3)cn2c1C	> 50	2	minimal effective dose (Rattus norvegicus [5]): > 50 mg/kg
CCCc1c(OC)nc2nc(-c3noc(C)n3)cn2c1C	5	1.6	ED50 (Mus musculus [3]): 16.5 mg/kg; ED50 (Mus musculus [4]): 13 mg/kg
CCc1c(OC)nc2nc(-c3noc(C)n3)c(Br)n2c1C	10	10	–
CNC1=Nc2ccc(Cl)cc2C(c2ccccc2)=[N+]([O-])C1 [CHLORDIAZEPOXIDE]	2	–	ED50 (Mus musculus [11]): 6.8 mg/kg; ED50 (Mus musculus [9]): 1.9 mg/kg
CCc1c(OC)nc2nc(-c3noc(C)n3)cn2c1C [FASIPLON]	–	0.5	minimal effective dose (Rattus norvegicus [6]): 2 mg/kg; ED50 (Mus musculus [3]): 17 mg/kg; ED50 (Mus musculus [4]): 7.4 mg/kg
COc1nc2nc(-c3noc(C)n3)cn2c2c1CCCC2 [TANIPLON]	5	0.56	ED50 (Mus musculus [3]): > 100 mg/kg; ED50 (Mus musculus [4]): 55 mg/kg
